pIC50: −log10 of the molar value. Values after ≈ are worked out from the molar mass of the structure shown.
What was measured:
Haemophilus influenzae [1] = assay: In vitro antibacterial activity against Haemophilus influenzae (acr, LS-2); type: functional
Method in brief: (§1)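 MICs by NCCLS broth dilution guidelines, modified by adding 0.02% bovine serum albumin to the growth medium; purified, resynthesized compounds tested against the expanded bacterial panel.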

Streptococcus pneumoniae = assay: In vitro antibacterial activity against Streptococcus pneumoniae (ATTC49619); type: functional; method in brief: as §1
Haemophilus influenzae [2] = assay: In vitro antibacterial activity against Haemophilus influenzae (ATTC31517); type: functional; method in brief: as §1
Staphylococcus aureus [3] = assay: In vitro antibacterial activity against methicillin sensitive Staphylococcus aureus ATCC 25923; type: functional; method in brief: as §1
Enterococcus faecium = assay: In vitro antibacterial activity against Vancomycin-susceptible Enterococcus faecium BM4147.1; type: functional; method in brief: as §1
Staphylococcus aureus [4] = assay: In vitro antibacterial activity against methicillin resistant Staphylococcus aureus (MRSA) ATCC 33591; type: functional
[5] = system: Staphylococcus epidermidis; assay: In vitro antibacterial activity against Staphylococcus epidermidis (ATCC 12228); type: functional; method in brief: as §1
Streptococcus pyogenes = assay: In vitro antibacterial activity against Streptococcus pyogenes (ATTC19615); type: functional; method in brief: as §1
Enterococcus faecalis [6] = assay: In vitro antibacterial activity against Vancomycin-resistant Enterococcus faecalis ATCC 51299; type: functional
Escherichia coli = assay: In vitro antibacterial activity against Escherichia coli (A G100B); type: functional; method in brief: as §1
Enterococcus faecalis [7] = assay: In vitro antibacterial activity against Vancomycin-resistant Enterococcus faecalis (ATTC51299)
[8] = Inhibitory activity against elongation factor Tu (EF-Tu); type: functional, Bacteria

Structure (SMILES) | MIC (Haemophilus influenzae [1]) | MIC (Streptococcus pneumoniae) | MIC (Haemophilus influenzae [2]) | MIC (Staphylococcus aureus [3]) | MIC (Enterococcus faecium) | MIC (Staphylococcus aureus [4]) | MIC [5] | MIC (Streptococcus pyogenes) | MIC (Enterococcus faecalis [6]) | MIC (Escherichia coli) | MIC (Enterococcus faecalis [7]) | pIC50 [8]
CNC(=O)C[C@@H]1NC(=O)c2csc(n2)-c2ccc(-c3nc(COC(=O)N[C@@H](C)C(=O)O)cs3)nc2-c2csc(n2)-c2csc(n2)C(C(O)c2ccccc2)NC(=O)CNC(=O)c2nc(sc2COC)[C@H](C(C)C)NC(=O)c2nc1sc2C (stereo partly specified) | 1 µg/mL (≈ 0.815 µM) | 4 µg/mL (≈ 3.26 µM) | 16 µg/mL (≈ 13 µM) | 1 µg/mL (≈ 0.815 µM) | 0.25 µg/mL (≈ 0.204 µM) | 0.5 µg/mL (≈ 0.408 µM) | 2 µg/mL (≈ 1.63 µM) | 8 µg/mL (≈ 6.52 µM) | 0.5 µg/mL (≈ 0.408 µM) | > 16 µg/mL | – | –
CNC(=O)C[C@@H]1NC(=O)c2csc(n2)-c2ccc(-c3nc(C(=O)N(C)CCCC(=O)O)cs3)nc2-c2csc(n2)-c2csc(n2)C(C(O)c2ccccc2)NC(=O)CNC(=O)c2nc(sc2COC)[C@H](C(C)C)NC(=O)c2nc1sc2C (stereo partly specified) | 1 µg/mL (≈ 0.817 µM) | 2 µg/mL (≈ 1.63 µM) | 2 µg/mL (≈ 1.63 µM) | 0.5 µg/mL (≈ 0.408 µM) | 0.125 µg/mL (≈ 0.102 µM) | 0.25 µg/mL (≈ 0.204 µM) | 1 µg/mL (≈ 0.817 µM) | 4 µg/mL (≈ 3.27 µM) | 0.25 µg/mL (≈ 0.204 µM) | > 16 µg/mL | – | –
CNC(=O)C[C@@H]1NC(=O)c2csc(n2)-c2ccc(-c3nc(COC(=O)N(C)CCCC(=O)O)cs3)nc2-c2csc(n2)-c2csc(n2)C(C(O)c2ccccc2)NC(=O)CNC(=O)c2nc(sc2COC)[C@H](C(C)C)NC(=O)c2nc1sc2C (stereo partly specified) | 2 µg/mL (≈ 1.59 µM) | > 16 µg/mL | 8 µg/mL (≈ 6.38 µM) | 0.5 µg/mL (≈ 0.399 µM) | 0.5 µg/mL (≈ 0.399 µM) | 0.25 µg/mL (≈ 0.199 µM) | 0.5 µg/mL (≈ 0.399 µM) | > 16 µg/mL | 0.5 µg/mL (≈ 0.399 µM) | > 16 µg/mL | – | –
CNC(=O)C[C@@H]1NC(=O)c2csc(n2)-c2ccc(-c3nc(C(=O)NCC(O)CC(=O)O)cs3)nc2-c2csc(n2)-c2csc(n2)C(C(O)c2ccccc2)NC(=O)CNC(=O)c2nc(sc2COC)[C@H](C(C)C)NC(=O)c2nc1sc2C (stereo partly specified) | 2 µg/mL (≈ 1.63 µM) | 2 µg/mL (≈ 1.63 µM) | > 16 µg/mL | 1 µg/mL (≈ 0.815 µM) | 0.25 µg/mL (≈ 0.204 µM) | 0.25 µg/mL (≈ 0.204 µM) | 2 µg/mL (≈ 1.63 µM) | 1 µg/mL (≈ 0.815 µM) | 0.25 µg/mL (≈ 0.204 µM) | > 16 µg/mL | – | –
CNC(=O)C[C@@H]1NC(=O)c2csc(n2)-c2ccc(-c3nc(COC(=O)NCCCCC(=O)O)cs3)nc2-c2csc(n2)-c2csc(n2)C(C(O)c2ccccc2)NC(=O)CNC(=O)c2nc(sc2COC)[C@H](C(C)C)NC(=O)c2nc1sc2C (stereo partly specified) | 2 µg/mL (≈ 1.59 µM) | 2 µg/mL (≈ 1.59 µM) | 8 µg/mL (≈ 6.38 µM) | 0.5 µg/mL (≈ 0.399 µM) | 0.125 µg/mL (≈ 0.0996 µM) | 0.25 µg/mL (≈ 0.199 µM) | 0.5 µg/mL (≈ 0.399 µM) | 4 µg/mL (≈ 3.19 µM) | 0.5 µg/mL (≈ 0.399 µM) | > 16 µg/mL | – | –
CNC(=O)C[C@@H]1NC(=O)c2csc(n2)-c2ccc(-c3nc(COC(=O)N[C@H](C)C(=O)O)cs3)nc2-c2csc(n2)-c2csc(n2)C(C(O)c2ccccc2)NC(=O)CNC(=O)c2nc(sc2COC)[C@H](C(C)C)NC(=O)c2nc1sc2C (stereo partly specified) | 1 µg/mL (≈ 0.815 µM) | 2 µg/mL (≈ 1.63 µM) | 16 µg/mL (≈ 13 µM) | 0.5 µg/mL (≈ 0.408 µM) | 0.25 µg/mL (≈ 0.204 µM) | 0.5 µg/mL (≈ 0.408 µM) | 2 µg/mL (≈ 1.63 µM) | 2 µg/mL (≈ 1.63 µM) | 1 µg/mL (≈ 0.815 µM) | > 16 µg/mL | – | –
CNC(=O)C[C@@H]1NC(=O)c2csc(n2)-c2ccc(-c3nc(COC(=O)NCC(O)CC(=O)O)cs3)nc2-c2csc(n2)-c2csc(n2)C(C(O)c2ccccc2)NC(=O)CNC(=O)c2nc(sc2COC)[C@H](C(C)C)NC(=O)c2nc1sc2C (stereo partly specified) | 2 µg/mL (≈ 1.59 µM) | 4 µg/mL (≈ 3.18 µM) | > 16 µg/mL | 1 µg/mL (≈ 0.796 µM) | 0.5 µg/mL (≈ 0.398 µM) | 0.5 µg/mL (≈ 0.398 µM) | 2 µg/mL (≈ 1.59 µM) | 8 µg/mL (≈ 6.37 µM) | 1 µg/mL (≈ 0.796 µM) | > 16 µg/mL | – | –
CNC(=O)C[C@@H]1NC(=O)c2csc(n2)-c2ccc(-c3nc(C4=N[C@H](C(=O)N5CCC[C@H]5C(N)=O)CO4)cs3)nc2-c2csc(n2)-c2csc(n2)C(C(O)c2ccccc2)NC(=O)CNC(=O)c2nc(sc2COC)[C@H](C(C)C)NC(=O)c2nc1sc2C (stereo partly specified) | > 16 µg/mL | 0.06 µg/mL (≈ 0.0465 µM) | > 16 µg/mL | 0.03 µg/mL (≈ 0.0232 µM) | 0.015 µg/mL (≈ 0.0116 µM) | 0.03 µg/mL (≈ 0.0232 µM) | 0.03 µg/mL (≈ 0.0232 µM) | 0.125 µg/mL (≈ 0.0969 µM) | – | > 16 µg/mL | 0.015 µg/mL (≈ 0.0116 µM) | 8.30

From ChEMBL document CHEMBL1144979, “Combinatorial modification of natural products: synthesis and in vitro analysis of derivatives of thiazole peptide antibiotic GE2270 A: A-ring modifications” (Bioorg Med Chem Lett, 2003)
